Measurements from ChEMBL document CHEMBL3112469, “Substituted 2-phenylimidazopyridines: a new class of drug leads for human African trypanosomiasis” (J Med Chem, 2014).
Values after ≈ are worked out from the molar mass of the structure shown. Active and inactive are the calls of the source. No cut-off for these calls is given here.

Assays:
[1] = tested on: Trypanosoma brucei brucei; assay: Antiparasitic activity against Trypanosoma brucei brucei BF427 assessed as growth inhibition by Alamar Blue assay; assay type: functional, organism-based
Summary of the method: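 Bloodstream-form T. brucei brucei BF427 grown with serial compound dilutions, each tested in triplicate. Growth quantified with AlamarBlue. Pentamidine isothionate included in every assay as positive control.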

[2] = Cytotoxicity against human CRL8155 cells after 48 hrs by Alamar Blue assay; assay type: cell-based; conditions: crl8155, 48 h
[3] = tested on: Trypanosoma brucei rhodesiense; assay: Antiparasitic activity against Trypanosoma brucei rhodesiense; assay type: functional, organism-based
HepG2 = assay: Cytotoxicity against human HepG2 cells after 48 hrs by Alamar Blue assay; assay type: cell-based; conditions: hepg2, 48 h
L6 = assay: Cytotoxicity against rat L6 cells after 48 hrs by Alamar Blue assay; assay type: cell-based; conditions: l6, 48 h
Liver microsome = assay: Half life in human liver microsomes by LC-MS analysis; assay type: ADME
Summary of the method: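 Compounds incubated with mouse or human liver microsomes. Samples removed at time points and analysed by LC-MS/MS. Dextromethorphan and testosterone used as reference drugs to standardize each assay.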

[4] = Aqueous solubility of the compound at pH 7.4 after 5 to 10 mins by HPLC analysis; assay type: physicochemical; conditions: buffer
Mus musculus [5] = assay: (§1) AUC in mouse plasma at 50 mg/kg, po by LC-MS analysis; assay type: ADME, organism-based; set-up: dose 50 mg/kg, route oral; conditions: in vivo
Summary of the method: (§2)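 Mice, groups of three, were given 50 mg/kg by oral gavage in 0.2 mL vehicle (7% Tween 80, 3% ethanol, 5% DMSO, 0.9% saline). Blood was sampled at 30, 60, 120, 180, 240 and 360 min. Plasma was separated and extracted with acetonitrile, and compound was quantified by LC-MS/MS.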

Mus musculus [6] = assay: (§3) Tmax in mouse plasma at 50 mg/kg, po by LC-MS analysis; assay type: ADME, organism-based; set-up: dose 50 mg/kg, route oral; conditions: in vivo; summary of the method: as §2
[7] = Apparent permeability across MDCK2 cells expressing human MDR1; assay type: ADME, cell-based, Canis lupus familiaris; conditions: dog, mdck-ii
Summary of the method: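 MDCKII cells transfected with human MDR1 (P-gp) grown as monolayers; permeability (Papp) measured in triplicate with and without the MDR1 inhibitor GF-120918.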

[8] = Clearance in mouse plasma at 50 mg/kg, po by LC-MS analysis; assay type: ADME, organism-based; set-up: dose 50 mg/kg, route oral
Summary of the method: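 Mice, three per compound, given 50 mg/kg by oral gavage in 0.2 mL of 7% Tween 80/3% ethanol/5% DMSO/0.9% saline. Plasma extracted with acetonitrile and quantified by LC-MS/MS.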

Nucleic Acid [9] = assay: Ratio of drug level in brain to plasma in mouse at 5 mg/kg, ip after 15 mins; assay type: ADME, organism-based; set-up: dose 5 mg/kg, route intraperitoneal; conditions: 0.25 h
Summary of the method: (§4)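 Mice, groups of three, received 5 mg/kg ip in 0.4 mL vehicle (7% Tween 80, 3% ethanol, 5% DMSO, 0.9% saline) and were sacrificed at set times. Brains were weighed, frozen and homogenized in acetonitrile; plasma came from heparinized capillary blood. Both were measured by LC-MS/MS. Brain concentration used 1 g = 1 mL and was corrected for 2.5% vasculature volume.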

[10] = Aqueous solubility of the compound at pH 2 after 5 to 10 mins by HPLC analysis; assay type: physicochemical; conditions: buffer
Nucleic Acid [11] = assay: Ratio of drug level in brain to plasma in mouse at 5 mg/kg, ip after 60 mins; assay type: ADME, organism-based; set-up: dose 5 mg/kg, route intraperitoneal; conditions: 1 h; summary of the method: as §4
Mus musculus [12] = assay: Elimination half life in mouse plasma at 50 mg/kg, po by LC-MS analysis; assay type: ADME, organism-based; set-up: dose 50 mg/kg, route oral; conditions: in vivo
Summary of the method: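 Mice dosed by oral gavage at 50 mg/kg in 0.2 mL vehicle (7% Tween 80, 3% ethanol, 5% DMSO, 0.9% saline), groups of three. Plasma separated and extracted with acetonitrile, and compound quantified by LC-MS/MS.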

Mus musculus [13] = assay: (§5) Cmax in mouse plasma at 50 mg/kg, po LC-MS analysis; assay type: ADME, organism-based; set-up: dose 50 mg/kg, route oral; conditions: in vivo; summary of the method: as §2
[14] = as §1; assay type: ADME, organism-based; set-up: dose 50 mg/kg, route oral; conditions: plasma; summary of the method: as §2
[15] = as §3; assay type: ADME, organism-based; set-up: dose 50 mg/kg, route oral; conditions: plasma; summary of the method: as §2
[16] = tested on: Trypanosoma brucei rhodesiense; assay: Antitrypanosomal activity against Trypanosoma brucei rhodesiense ST1B900 infected in Swiss Webster mouse assessed as cure from infection at 5 to 50 mg/kg, po bid administered 48 hrs postinfection for 5 days measured on day 60; assay type: functional, organism-based
[17] = tested on: Trypanosoma brucei rhodesiense; assay: Antitrypanosomal activity against Trypanosoma brucei rhodesiense ST1B900 infected in Swiss Webster mouse assessed as cure from infection at 50 mg/kg, po qd administered 48 hrs postinfection for 5 days measured on day 60; assay type: functional, organism-based; set-up: dose 50 mg/kg
[18] = tested on: Trypanosoma brucei rhodesiense; assay: Antitrypanosomal activity against Trypanosoma brucei rhodesiense ST1B900 infected in Swiss Webster mouse assessed as cure from infection at 1 mg/kg, po bid administered 48 hrs postinfection for 5 days measured on day 4 to 13; assay type: functional, organism-based; set-up: dose 1 mg/kg
Rattus norvegicus [19] = assay: Oral bioavailability in Sprague-Dawley rat at 21.3 mg/kg by LC-MS analysis; assay type: ADME, organism-based; conditions: in vivo
Rattus norvegicus [20] = assay: Apparent volume of distribution at steady state in Sprague-Dawley rat at 20 mg/kg, po and 5 mg/kg, iv by LC-MS analysis; assay type: ADME, organism-based; conditions: in vivo
Summary of the method: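 Jugular-cannulated Sprague-Dawley rats, two per route. Oral gavage 20 mg/kg or iv 5 mg/kg infused over 0–3 min, each in 1 mL of 7% Tween 80/3% EtOH/5% DMSO/saline. Jugular blood sampled from 5 to 1440 min. Plasma extracted with acetonitrile and analysed by LC-MS/MS.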

[21] = as §5; assay type: ADME, organism-based; set-up: dose 50 mg/kg, route oral; conditions: plasma; summary of the method: as §2

Structure (SMILES) | EC50 [1] | CC50 [2] | EC50 [3] | CC50 (HepG2) | CC50 (L6) | Papp [7] | BPR (Nucleic Acid [11]) | further results
O=C(Nc1ccc(F)c(-c2nc3ncc(-c4ccc(F)cc4)cc3o2)c1)c1ccco1 | 50 nM | > 50000 nM | 100 nM | 32000 nM |  |  |  | 
O=C(Nc1ccc(Cl)c(-c2nc3ncccc3o2)c1)C(F)(F)F |  |  | > 50000 nM |  |  |  |  | 
O=C(Nc1ccc(F)c(-c2nc3ncc(-c4ccccc4)cc3o2)c1)c1ccco1 | 40 nM |  | 80 nM |  | 7000 nM |  |  | 
O=C(Nc1ccc(Cl)c(-c2nc3ncccc3o2)c1)c1ccco1 | 220 nM | > 50000 nM |  | > 50000 nM | > 50000 nM | 41.7 ×10⁻⁶ cm/s | 0.38 | t1/2 (Liver microsome): 6.4 min; solubility [4]: 20 µM (≈ 6.79 µg/mL); AUC (Mus musculus [5]): 187 µM·min; Tmax (Mus musculus [6]): 30 min; CL/F [8]: 98 mL/min/kg; BPR (Nucleic Acid [9]): 0.54; solubility [10]: 22 µM (≈ 7.47 µg/mL); beta t1/2 (Mus musculus [12]): 53 min; Cmax (Mus musculus [13]): 60 nM
O=C(Nc1ccc(F)c(-c2nc3cc(-c4ccccc4)cnc3[nH]2)c1)N1CCCC1 | 2 nM |  |  |  |  | 40.1 ×10⁻⁶ cm/s | 0.5 | AUC [14]: 18.8 µM·h; Tmax [15]: 30 min; Activity [16]: Active; Activity [17]: Active; Activity [18]: inactive; F (Rattus norvegicus [19]): 35%; Vdss(app) (Rattus norvegicus [20]): 2.4 L/kg; Cmax [21]: 4300 nM
